Measured values reported in ChEMBL document CHEMBL1156983, “Modulation of cell surface expression of nonactivated cholecystokinin receptors using bivalent ligand-induced internalization” (J Med Chem, 2010).
Activity calls are given as the source filed them. The rule behind the calls is not given here.

Assays:
Format in all cases: cell-based
[1] = biological target: Mu-type opioid receptor (Homo sapiens) (UniProt P35372); assay: Induction of receptor internalization in YC-tagged mu opioid receptor expressed in CHO cells at 4 degC; details: TDE = time-dependent effect
Chain of Mu-type opioid receptor (Homo sapiens) (P35372 whole entry): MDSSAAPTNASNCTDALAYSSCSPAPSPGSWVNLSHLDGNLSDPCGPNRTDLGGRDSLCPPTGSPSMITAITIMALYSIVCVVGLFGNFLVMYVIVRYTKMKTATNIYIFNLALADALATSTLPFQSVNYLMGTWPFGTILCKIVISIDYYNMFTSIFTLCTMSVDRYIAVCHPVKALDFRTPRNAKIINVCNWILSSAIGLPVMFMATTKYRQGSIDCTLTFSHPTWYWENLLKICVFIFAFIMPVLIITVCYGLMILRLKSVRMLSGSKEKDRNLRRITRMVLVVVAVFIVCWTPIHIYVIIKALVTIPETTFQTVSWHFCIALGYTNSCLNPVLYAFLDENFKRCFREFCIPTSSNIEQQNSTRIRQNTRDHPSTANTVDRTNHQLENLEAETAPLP
Outline: (§1)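 CHO cells stably coexpressing YN-tagged CCK2 and YC-tagged MOP receptors on coverslips, washed with PBS containing 0.08 mM CaCl2 and 0.1 mM MgCl2. Incubated with 100 nM ligand at 4 °C for 90 min, washed with ice-cold PBS, then moved to prewarmed 37 °C PBS for various times. Fixed in 2% paraformaldehyde; reconstituted YFP fluorescence imaged by epifluorescence microscopy.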

[2] = biological target: Mu-type opioid receptor (Homo sapiens) (UniProt P35372); assay: Induction of receptor internalization in YC-tagged mu opioid receptor expressed in CHO cells after 90 mins; outline: as §1
[3] = biological target: T1, Gastrin/cholecystokinin type B receptor (Homo sapiens) (UniProt P32239); assay: Induction of receptor internalization in YN-tagged CCK2 receptor expressed in CHO cells after 90 mins; outline: as §1
T1 sequence (whole entry): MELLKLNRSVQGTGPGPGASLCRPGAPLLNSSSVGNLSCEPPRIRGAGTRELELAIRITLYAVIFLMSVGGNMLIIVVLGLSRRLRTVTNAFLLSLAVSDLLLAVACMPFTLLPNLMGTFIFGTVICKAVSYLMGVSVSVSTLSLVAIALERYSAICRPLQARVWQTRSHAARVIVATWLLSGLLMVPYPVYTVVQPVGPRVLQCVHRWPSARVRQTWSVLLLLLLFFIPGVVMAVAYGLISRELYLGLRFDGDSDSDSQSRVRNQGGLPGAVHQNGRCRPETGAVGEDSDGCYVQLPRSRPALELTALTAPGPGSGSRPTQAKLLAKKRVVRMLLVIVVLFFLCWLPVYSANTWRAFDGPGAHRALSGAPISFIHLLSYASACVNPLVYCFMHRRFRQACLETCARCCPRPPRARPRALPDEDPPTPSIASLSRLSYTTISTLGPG

[4] = biological target: T1, Gastrin/cholecystokinin type B receptor (Homo sapiens); assay: Induction of receptor internalization in YN-tagged CCK2 receptor expressed in CHO cells at 4 degC; outline: as §1
[5] = biological target: T1, Gastrin/cholecystokinin type B receptor (Homo sapiens); assay: Induction of receptor internalization in YFP-tagged CCK2 receptor expressed in CHO cells
Outline: (§2)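 CHO cells stably expressing YFP-tagged MOP or YFP-tagged CCK2 receptor on coverslips, washed in PBS with 0.08 mM CaCl2 and 0.1 mM MgCl2. Incubated with 100 nM ligand at 4 °C for 90 min, washed with ice-cold PBS, then warmed in 37 °C PBS for various times. Fixed with 2% paraformaldehyde; YFP localization imaged by epifluorescence.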

[6] = biological target: Mu-type opioid receptor (Homo sapiens) (UniProt P35372); assay: Induction of receptor internalization in YFP-tagged mu opioid receptor expressed in CHO cells; outline: as §2

| Structure (SMILES) | Activity [1] | Activity [2] | Activity [3] | Activity [4] | also measured |
| --- | --- | --- | --- | --- | --- |
| CN1C(=O)[C@H](NC(=O)Nc2cccc(OCCNC(=O)COCC(=O)NCCNC(=O)COCC(=O)N[C@H]3CC[C@@]4(O)C5Cc6ccc(O)c7c6[C@@]4(CCN5)[C@H]3O7)c2)N=C(c2ccccc2)c2ccccc21 | tde | Active | Active | Active |  |
| CNC(=O)COCC(=O)NCCCCCCNC(=O)COCC(=O)NCCOc1cccc(NC(=O)N[C@@H]2N=C(c3ccccc3)c3ccccc3N(C)C2=O)c1 |  | inactive |  |  | Activity [5]: Active |
| Cc1cccc(NC(=O)N[C@@H]2N=C(c3ccccc3)c3ccccc3N(C)C2=O)c1 |  |  |  |  | Activity [5]: inactive |
| CN1C(=O)[C@H](NC(=O)Nc2cccc(OCCNC(=O)COCC(=O)NCCCCCCNC(=O)COCC(=O)N[C@H]3CC[C@@]4(O)C5Cc6ccc(O)c7c6[C@@]4(CCN5)[C@H]3O7)c2)N=C(c2ccccc2)c2ccccc21 | tde | Active | Active | Active |  |
| CN1C(=O)[C@H](NC(=O)Nc2cccc(OCCNC(=O)COCC(=O)NNC(=O)COCC(=O)N[C@H]3CC[C@@]4(O)C5Cc6ccc(O)c7c6[C@@]4(CCN5)[C@H]3O7)c2)N=C(c2ccccc2)c2ccccc21 | tde | Active | Active | Active |  |
| C[C@@H](NC(=O)[C@@H](N)Cc1ccc(O)cc1)C(=O)NCC(=O)N(C)[C@@H](Cc1ccccc1)C(=O)NCCO |  |  |  |  | Activity ([6]; TDE = time-dependent effect): tde |
| CN1C(=O)[C@H](NC(=O)Nc2cccc(OCCNC(=O)COCC(=O)N[C@H]3CC[C@@]4(O)C5Cc6ccc(O)c7c6[C@@]4(CCN5)[C@H]3O7)c2)N=C(c2ccccc2)c2ccccc21 |  | inactive |  |  |  |
| CNC(=O)COCC(=O)NCCCCNC(=O)COCC(=O)N[C@H]1CC[C@@]2(O)C3Cc4ccc(O)c5c4[C@@]2(CCN3C)[C@H]1O5 |  | inactive |  |  | Activity [6]: Active |
